SR-BI HDL uptake: inhibitors of mouse SR-BI mediated HDL lipid uptake | AID 488896 | 320,000 tested, 0.96% active | inhibition, % at 12.5 µM | ldlA[mSR-BI] CHO cells, DiI-HDL uptake fluorescence, 3 h;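 active = mean replicate inhibition of at least 70% and a set share of replicates each scoring 70 or more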;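 also: 0% = median of neutral control wells and 100% = median of positive control wells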
Target sequence (Q61009 whole entry, looked up): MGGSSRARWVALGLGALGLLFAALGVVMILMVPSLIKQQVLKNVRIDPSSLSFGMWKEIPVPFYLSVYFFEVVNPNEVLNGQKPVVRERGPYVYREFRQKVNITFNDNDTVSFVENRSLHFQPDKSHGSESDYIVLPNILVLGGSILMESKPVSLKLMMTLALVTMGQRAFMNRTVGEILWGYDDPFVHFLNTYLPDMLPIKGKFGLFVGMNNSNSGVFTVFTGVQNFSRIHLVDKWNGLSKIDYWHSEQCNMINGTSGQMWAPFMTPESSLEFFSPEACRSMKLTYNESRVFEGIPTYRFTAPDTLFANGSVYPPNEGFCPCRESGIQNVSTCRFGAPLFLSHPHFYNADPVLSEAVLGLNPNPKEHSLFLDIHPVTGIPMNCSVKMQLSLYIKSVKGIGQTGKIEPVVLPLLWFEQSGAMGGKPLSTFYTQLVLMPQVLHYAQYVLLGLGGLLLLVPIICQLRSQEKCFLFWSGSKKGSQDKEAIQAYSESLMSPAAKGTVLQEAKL
Kir21 inh: blocks the mouse Kir2.1 inward-rectifier potassium channel; AID 1672; HEK293-Kir2.1, FluxOR thallium flux fluorescence; hits give low values; 310,000 tested, 0.85% active; B-score at 10 µM; P35561;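 active = fluorescence ratio B-score at or below minus 3 SD of library scores, with starting-brightness B-score within 2 SD, cut at about -4.2 in these data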;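 also: channel flux triggered by added potassium and thallium sulfate stimulus; B-score of peak minus minimum fluorescence over baseline after thallium stimulus; more negative B-score means stronger Kir2.1 block with less thallium influx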
TMEM16A inh: inhibitors of mouse TMEM16A calcium-activated chloride channel; Q8BHY3; HEK293 TMEM16A/YFP iodide influx fluorescence, ionomycin; AID 588511; 310,000 tested, 1.2% active; normalized B-score (activity score, 25-100; higher = stronger inhibition) at 10 µM;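 active = ratio plate-corrected score three or more library SD toward inhibition, starting fluorescence score within five deviations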;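 also: score derived from kinetic fluorescence span divided by baseline fluorescence per well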
SR-BI uptake up: SR-BI HDL lipid transfer activation. CHO ldlA[mSR-BI] cells, DiI-HDL uptake fluorescence, 3 h; 100 = double the neutral-control signal. activation, % at 12.5 µM. 320,000 tested, 0.096% active;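 active = mean replicate activation of at least 60% and every replicate at or above 60%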;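 also: 0% = median plate neutral-control signal and 100% = twice that signal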
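System: CHO ldlA[mSR-BI] cells / Medium: HEPES-buffered (25 mM, pH 7.4) F12 plus 0.5% BSA / Probe or stimulus: labelled HDL, 10 µg/mL / Doses: single compound concentration, delivered by pin transfer / Schedule: 3 h, 37 °C / Measured by: DiI fluorescence, bottom read / Measure: cell-associated DiI fluorescence as measure of HDL uptake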
TMEM16A act: activators or potentiators of mouse TMEM16A chloride channel. 340,000 tested, 0.3% active. Q8BHY3. B-score at 10 µM. AID 623877. HEK293 TMEM16A/YFP-H148Q/I152L, iodide quench fluorescence; hits give low values;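 active = fluorescence-ratio B-score plate-corrected deviation score at least 3 library SD below zero, with starting fluorescence score within 5 deviations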;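 also: channel opened by trigger with iodide after compound preincubation; score built on the fluorescence ratio of max minus min over baseline; more negative score means more quench and so TMEM16A activation or potentiation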
FID counter: fluorescent intercalator displacement, NS3 helicase counter-screen; 290,000 tested, 0.17% active; inhibition, % at 7.9 µM; AID 1845; DNA fluorescent intercalator displacement, fluorescence; in the data active = inhibition above about 37%;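 also: 0% = vehicle and 100% = reference compound; higher means more ethidium bromide displaced from hairpin DNA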
* marks the source's active call; other numbers are inactive results. Shown are actives, neighbours in structure and some others; about 3% of the full set was active somewhere.

Screening COc1ccc(-c2cc(=Nc3ccc(C)cc3)c3ccccc3o2)cc1 returned SR-BI HDL uptake 41, Kir21 inh -6.1*, TMEM16A inh inactive, SR-BI uptake up -41, TMEM16A act inactive and FID counter 0.
CCOC(=O)CCc1ccc(NC(=O)/C=C/c2ccc([N+](=O)[O-])o2)cc1 was read as SR-BI HDL uptake 74*, SR-BI uptake up -74 and TMEM16A act inactive.
O=C(COC(=O)c1ccc[nH]c1=O)NC1CCCCCC1 was read as SR-BI HDL uptake -10, Kir21 inh 0.44, TMEM16A inh inactive, SR-BI uptake up 10, TMEM16A act inactive and FID counter -4.
O=C(COC(=O)c1nc(Cl)ccc1Cl)NC1CCCCC1 was read as SR-BI HDL uptake -3, SR-BI uptake up 3 and TMEM16A act inactive.
Screening CC(C)N(Cc1ccccc1)C(=O)COC(=O)C1CCN(c2ccc(C(F)(F)F)cn2)CC1 returned SR-BI HDL uptake -12, SR-BI uptake up 12 and TMEM16A act inactive.
For CCn1c(=O)c2c(n3cnnc13)-c1ccccc1CC21CCCCC1 the results were SR-BI HDL uptake -11, Kir21 inh 1.1, TMEM16A inh inactive, SR-BI uptake up 11, TMEM16A act -9.6* and FID counter -5.
Screening CC(C)(C)c1cnnn1-c1ccc(C(=O)CCl)cc1 returned SR-BI HDL uptake -6, Kir21 inh -6.5*, TMEM16A inh inactive, SR-BI uptake up 6, TMEM16A act inactive and FID counter 3.
`CNc1nc(N/N=C/c2cc([N+](=O)[O-])ccc2F)nc(Nc2ccccc2)n1` gave SR-BI HDL uptake 75*, SR-BI uptake up -75 and TMEM16A act inactive.
Screening O=S(=O)(N1CCCCC1)N1CCN(c2cc(Cl)ccc2Cl)CC1 returned SR-BI HDL uptake 14, Kir21 inh -1.4, TMEM16A inh inactive, SR-BI uptake up -14, TMEM16A act -8* and FID counter -10.
Cc1nc2ncnn2c(C)c1C/C=C/c1ccccc1 was read as SR-BI HDL uptake 2, Kir21 inh 0, TMEM16A inh inactive, SR-BI uptake up -2, TMEM16A act inactive and FID counter -7.
Screening CCOc1ccc(C(C)=O)cc1CSc1nnc(-c2ccoc2C)n1N returned SR-BI HDL uptake 71*, Kir21 inh 0.41, TMEM16A inh inactive, TMEM16A act inactive and FID counter -11.
`CN(C)c1ccc(/C=N/NC(=O)c2ccc(CN3CCOCC3)cc2)cc1Br` gave SR-BI HDL uptake 84*, Kir21 inh 0.82, TMEM16A inh inactive, SR-BI uptake up -84, TMEM16A act inactive and FID counter -8.
`COC(=O)c1cc(NC(=O)c2cc(-c3ccc(C(F)(F)F)cc3)oc2C(F)(F)F)ccc1N1CCOCC1` gave SR-BI HDL uptake 81*, Kir21 inh 1.7, TMEM16A inh inactive, SR-BI uptake up -81, TMEM16A act inactive and FID counter -9.
Screening CC1CCCN(C(=O)COC(=O)Cn2cnc3ccccc32)C1 (configuration not stated) returned SR-BI HDL uptake -7, SR-BI uptake up 7 and TMEM16A act inactive.
`CCOc1ccccc1NC(=O)CN1CCCCCC1` gave SR-BI HDL uptake 19, Kir21 inh -2.2, TMEM16A inh inactive, SR-BI uptake up -19, TMEM16A act inactive and FID counter 11.
O=C(NNC(=S)Nc1ccccc1Cl)c1ccccc1Br was read as SR-BI HDL uptake 6, Kir21 inh -0.11, TMEM16A inh inactive, SR-BI uptake up -6, TMEM16A act inactive and FID counter -9.
COc1ccc(-c2cc(C(=O)Nc3c(C)nn(Cc4ccccc4)c3C)no2)cc1 was read as SR-BI HDL uptake 76*, Kir21 inh 0.92, TMEM16A inh inactive, SR-BI uptake up -76, TMEM16A act inactive and FID counter -29.
Screening CCN1CCN(C(=O)C(C)Sc2nnc3nc(C)cc(C)n23)CC1 (configuration not stated) returned SR-BI HDL uptake -9, SR-BI uptake up 9 and TMEM16A act inactive.
Cc1c(C(=O)NC2CCN(Cc3ccccc3)C2)oc2ccc(Br)cc12 (configuration not stated) was read as SR-BI HDL uptake -13, Kir21 inh -10*, TMEM16A inh inactive, SR-BI uptake up 13, TMEM16A act inactive and FID counter 6.
`Cc1cc(=O)[nH]c2nnc(-c3ccc(Br)cc3)n12` gave SR-BI HDL uptake -9, Kir21 inh 0.92, TMEM16A inh inactive, SR-BI uptake up 9, TMEM16A act inactive and FID counter -3.
Screening Cc1ccc(C2C(C(=O)c3ccco3)=C(O)C(=O)N2c2nnc(C)s2)cc1 (configuration not stated) returned SR-BI HDL uptake -13, Kir21 inh -2, TMEM16A inh inactive, SR-BI uptake up 13, TMEM16A act inactive and FID counter -1.
Screening COc1ccc(S(=O)(=O)NCc2ccncc2)cc1NC(=O)c1ccc(Cl)cc1 returned SR-BI HDL uptake 46, Kir21 inh 0.04, TMEM16A inh inactive, SR-BI uptake up -46 and TMEM16A act inactive.
`O=C1OC(N2C(=O)CC[C@H]2C(=O)Nc2ccc(Br)cc2F)c2ccccc21` (some centres not stated) gave SR-BI HDL uptake -8, Kir21 inh 1.2, TMEM16A inh inactive, SR-BI uptake up 8, TMEM16A act inactive and FID counter -5.
Screening CCN(CC)c1ccc(/C=C2\CCC(/C=N/NC(=O)c3ccc(=O)n(C)c3)=C2N2CCOCC2)cc1 returned SR-BI HDL uptake 100*, Kir21 inh -0.4, TMEM16A inh inactive, SR-BI uptake up -100, TMEM16A act inactive and FID counter -15.
Screening Cc1cc(N/N=C/c2c[nH]c3ccccc23)c2ccccc2n1 returned SR-BI HDL uptake 1, Kir21 inh 0.93, TMEM16A inh inactive, SR-BI uptake up -1, TMEM16A act inactive and FID counter 4.
Screening C=CCOC(=O)C1=C(C)NC(=S)NC1/C=C/c1ccccc1 (configuration not stated) returned SR-BI HDL uptake 82*, Kir21 inh 0.44, TMEM16A inh inactive, SR-BI uptake up -82, TMEM16A act inactive and FID counter -15.
Screening O=C(NN=Cc1ccc(N2CCOCC2)s1)c1ccc([N+](=O)[O-])cc1 returned SR-BI HDL uptake 40, SR-BI uptake up -40 and TMEM16A act inactive.
For CCOc1cc(CNc2ccc(S(N)(=O)=O)cc2)cc(Cl)c1OC the results were SR-BI HDL uptake 17, Kir21 inh -1.9, TMEM16A inh inactive, SR-BI uptake up -17, TMEM16A act inactive and FID counter -7.

High-throughput results from PubChem BioAssay.
